These results are taken from ChEMBL document CHEMBL5715941, “AZD1152, a selective inhibitor of Aurora B kinase, inhibits human tumor xenograft growth by inducing apoptosis” (Clin Cancer Res, 2007).

The subject of assay [1] is SW-620. Kind of assay: Antitumor activity against human SW620 cells xenografted in Swiss nude mouse assessed as inhibition in PhH3 level at 0.5 mg/kg/day, sc measured over 48 hrs by flow cytometry analysis relative to control. It counts as functional. The method in brief: (§1)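 Male nude mice with palpable s.c. SW620 tumors (n = 4/group) received AZD1152 (0.5-150 mg/kg/d) or vehicle by constant 48-h s.c. mini-pump infusion. Tumors were then excised, fixed and disaggregated. Flow cytometry with propidium iodide gave DNA content (2N, 4N, >4N), and rabbit anti-PhH3 with fluorescein anti-rabbit IgG gave PhH3-positive cells (%).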

Assay [2] relates to SW-620. The experiment in a line: Antitumor activity against human SW620 cells xenografted in Swiss nude mouse assessed as inhibition in PhH3 level at 2.5 mg/kg/day, sc measured over 48 hrs by flow cytometry analysis relative to control. The class given is functional. The method in brief: as §1
Assay [3] has as its system SW-620. The experiment in a line: Antitumor activity against human SW620 cells xenografted in Swiss nude mouse assessed as inhibition in PhH3 level at 10 to 150 mg/kg/day, sc measured over 48 hrs by flow cytometry analysis relative to control. The class given is functional. The following applies: dose 10-150 mg/kg/day. Summed up:
as §1

In assay [4] the test system is SW-620. Kind of assay: Antitumor activity against human SW620 cells xenografted in Swiss nude mouse assessed as reduction in PhH3 at Ser10 residue at 70 mg/kg/day, sc over 48 hrs by immunohistochemistry analysis. It counts as functional, organism-based. The method in brief:
(§2)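 Male nude mice bearing SW620 tumors (n = 4/group) had 48-h s.c. mini-pump infusion of AZD1152 (70 mg/kg/d) or vehicle. Excised tumor sections were stained with H&E, or immunostained for PhH3 Ser10 with rabbit polyclonal antibody, HRP-polymer detection and hematoxylin counterstain.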

The test system of assay [5] is SW-620. The experiment in a line: Antitumor activity against human SW620 cells xenografted in Swiss nude mouse assessed as increase in large multinucleated cells at 70 mg/kg/day, sc over 48 hrs by H&E staining method. The class given is functional, organism-based. Summed up:
as §2

Assay [6] concerns SW-620. Kind of assay: Antitumor activity against human SW620 cells xenografted in immunodeficient Swiss athymic mouse assessed as maximum inhibition of tumor volume at 150 mg/kg/day, sc for 48 hrs on days 7 to 9 and measured on day 23 relative to control. The class given is functional. As to conditions: SW-620, 408 h, time 17 day. Summed up: (§3)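 Male Swiss athymic nude mice, 8-12 wk; tumor cells (1×10^6-1×10^7, 50:50 Matrigel) implanted s.c. on flank. Randomized (n = 8-11) at 0.2-0.5 cm3. AZD1152 in Tris buffer pH 9, or vehicle (0.3 mol/L Tris), by 48-h s.c. osmotic mini-pump infusion (two 24-h pumps in sequence). Caliper volumes up to 3×/week; growth inhibition from change in control vs treated volume; one-tailed t test.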

Assay [7] relates to SW-620. Kind of assay: Antitumor activity against human SW620 cells xenografted in immunodeficient Swiss athymic mouse assessed as maximum inhibition of tumor volume at 25 mg/kg/day, sc for 48 hrs on days 7 to 9 and measured on day 14 relative to control. The class given is functional. The following applies: SW-620, 192 h, time 8 day. Summed up:
as §3

Assay [8] deals with SW-620. The experiment in a line: Antitumor activity against human SW620 cells xenografted in immunodeficient Swiss athymic mouse assessed as inhibition of tumor volume at 10 mg/kg/day, sc for 48 hrs on days 7 to 9 and measured on day 23 relative to control. It counts as functional. The following applies: SW-620, 408 h, time 17 day. The method in brief: as §3
The test system of assay [9] is SW-620. Kind of assay: Antitumor activity against human SW620 cells xenografted in immunodeficient Swiss athymic mouse assessed as inhibition of tumor volume at 25 mg/kg/day, ip for 4 days on days 6 to 9 and measured on day 24 relative to control. The class given is functional. As to conditions: SW-620, 456 h, time 19 day. Summed up: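 Male Swiss nude mice bearing s.c. flank SW620 xenografts (cells in Matrigel), randomized (n = 8-11) at 0.2-0.3 cm3. AZD1152 in Tris buffer pH 9, or vehicle, given as a once-daily i.v. or i.p. bolus. Caliper volumes up to 3×/week; inhibition from change in control vs treated volume; one-tailed t test.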

A further assay concerns COLO 205. Kind of assay: Antitumor activity against human COLO 205 cells xenografted in immunodeficient Swiss athymic mouse assessed as maximum inhibition of tumor volume at 150 mg/kg/day, sc for 48 hrs on days 5 to 7 and measured on day 18 relative to control. The class given is functional. As to conditions: COLO 205, 336 h, time 14 day. The method in brief:
as §3

In assay [10] the test system is A549. The experiment in a line: Antitumor activity against human A549 cells xenografted in immunodeficient Swiss athymic mouse assessed as maximum inhibition of tumor volume at 150 mg/kg/day, sc for 48 hrs on days 13 to 15 and measured on day 26 relative to control. It counts as functional. The following applies: A549, 336 h, time 14 day. Summed up:
as §3

Assay [11] has as its system A549. Kind of assay: Antitumor activity against human A549 cells xenografted in immunodeficient Swiss athymic mouse assessed as inhibition of tumor volume at 150 mg/kg/day, sc for 48 hrs on days 13 to 15 and measured on day 29 relative to control. As to conditions: A549, 408 h, time 17 day. The class given is functional. The method in brief: as §3
For assay [12], the system named is A549. Kind of assay: Antitumor activity against human A549 cells xenografted in immunodeficient Swiss athymic mouse assessed as maximum inhibition of tumor volume at 25 mg/kg/day, sc for 48 hrs on days 13 to 15 and measured on day 15 relative to control. The class given is functional. As to conditions: A549, 72 h, time 3 day. Summed up: as §3
Assay [13] concerns A549. Kind of assay: Antitumor activity against human A549 cells xenografted in immunodeficient Swiss athymic mouse assessed as inhibition of tumor volume at 25 mg/kg/day, sc for 48 hrs on days 13 to 15 and measured on day 29 relative to control. It counts as functional. The following applies: A549, 408 h, time 17 day. Summed up: as §3
For a further assay, the system named is Calu-6. The experiment in a line: Antitumor activity against human Calu-6 cells xenografted in immunodeficient Swiss athymic mouse assessed as inhibition of tumor volume at 150 mg/kg/day, sc for 48 hrs on days 20 to 22 and measured on day 41 relative to control. The class given is functional. The following applies: Calu-6, 528 h, time 22 day. Summed up:
as §3

Assay [14] relates to SW-620. The experiment in a line: Antitumor activity against human SW620 cells xenografted in nude athymic rat assessed as morphologic change at 25 mg/kg/day, iv for 4 consecutive days and measured on 5 day by H&E staining based immunohistochemistry analysis. It counts as functional, organism-based. Summed up: (§4)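 Nude rats bearing SW620 tumors were dosed i.v. with AZD1152 at 25 mg/kg/d or with vehicle on days 1-4. Subgroups (n = 3) were killed at set days. Tumor and bone marrow sections were H&E-stained and examined histologically.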

Assay [15] relates to SW-620. Kind of assay: Antitumor activity against human SW620 cells xenografted in nude athymic rat assessed as increase in cleaved caspase-3 at 25 mg/kg/day, iv for 4 consecutive days and measured on 9 day by H&E staining based immunohistochemistry analysis. It counts as functional, organism-based. The method in brief: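 Nude rats bearing SW620 tumors received i.v. AZD1152 at 25 mg/kg/d or vehicle on days 1-4 (n = 3 per time point). Tumor sections were immunostained for cleaved caspase-3 (HRP polymer). The percentage area of brown staining per field was quantified by color-threshold image analysis over six fields per section at ×20.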

In assay [16] the test system is SW-620. The experiment in a line: Antitumor activity against human SW620 cells xenografted in nude athymic rat assessed as atrophy in bone marrow at 25 mg/kg/day, iv for 4 consecutive days and measured on 5 day by H&E staining based immunohistochemistry analysis. It counts as functional, organism-based. The method in brief:
as §4

The subject of assay [17] is SW-620. The experiment in a line: Antitumor activity against human SW620 cells xenografted in nude athymic rat assessed as reduction in total cellular content at 25 mg/kg/day, iv for 4 consecutive days and measured on 5 day by H&E staining based immunohistochemistry analysis. It counts as functional, organism-based. The method in brief: as §4
Assay [18] concerns SW-620. Kind of assay: Antitumor activity against human SW620 cells xenografted in nude athymic rat assessed as most affect in leukocyte population at 25 mg/kg/day, iv for 4 consecutive days by flow cytometric analysis. It counts as functional, organism-based. As to conditions: time 4.0 day.

Activity calls are given as the source filed them.

For the compound `CCN(CCCOc1ccc2c(Nc3cc(CC(=O)Nc4cccc(F)c4)[nH]n3)ncnc2c1)CCOP(=O)(O)O` [BARASERTIB], the inhibition in vivo at 0.5 mg/kg/day with SW-620 [1] turned out to be 52%. The inhibition in vivo at 2.5 mg/kg/day in the assay on SW-620 [2] is 69%. Also, the “inhibition (INH)” value in the assay on SW-620 [3] is 77%. The outcome with SW-620 [4], in the assay on SW-620 [5], with SW-620 [14], in the assay with SW-620 [15], with SW-620 [16] and in the assay on SW-620 [17] was Active. Also, in the assay on SW-620 [18], the result was Active. For the same compound, the inhibition in vivo at 150 mg/kg/day with SW-620 [6] was 87%; in the assay on COLO 205 it was over 100%; in the assay with A549 [10], 79%; in the assay with A549 [11] it was 69%; with Calu-6, 55%. Moreover, the inhibition in vivo at 25 mg/kg/day with SW-620 [7] was determined as 65%; in the assay with SW-620 [9], 54%; with A549 [12], 74%; in the assay on A549 [13], 36%. In the assay on SW-620 [8], the inhibition in vivo at 10 mg/kg/day stood at 28%.
